Data reported in ChEMBL document CHEMBL1146641, “Synthesis of 3-O-acyl/3-benzylidene/3-hydrazone/3-hydrazine/17-carboxyacryloyl ester derivatives of betulinic acid as anti-angiogenic agents” (Bioorg Med Chem Lett, 2004).
≈ marks a conversion by molar mass, not a printed value.

Legend:
ECV-304 [1] = test: Cytotoxic activity against ECV304 (human endothelial) cell line.; format: functional, cell-based
In short: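 1.5 × 10⁴ cells exposed 72 h to compounds in DMSO (final DMSO <0.1%) at 0.5–4 µg/mL, in triplicate wells. Viability read by MTT. Experiment repeated three times; mean IC50 (half-maximal cytotoxicity) reported.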

[2] = Ratio of IC50 against DU145 prostate tumor cell line to IC50 of human endothelial ECV304 cell line; format: functional, ECV-304
In short: (§1)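 Endothelial selectivity ratio = IC50 on the tumor line / IC50 on ECV304. […] Wells in triplicate, experiments in triplicate, mean IC50 used. Ratio <10 rated low, 10–20 moderate, >20 high.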

[3] = Ratio of IC50 against HT-29 colon tumor cell line to IC50 of human endothelial ECV304 cell line; format: functional; in short: as §1
[4] = Ratio of IC50 against L132 Lung tumor cell line to IC50 of human endothelial ECV304 cell line; format: functional; in short: as §1
ECV-304 [5] = test: Ratio of IC50 against PA-1 ovary tumor cell line to IC50 of human endothelial ECV304 cell line; format: functional, Female gonad; in short: as §1
ECV-304 [6] = test: Inhibition of tube-like structure formation in ECV304 (human endothelial) cell line.; format: functional

SMILES | IC50 (ECV-304 [1]) [µg/mL] | ECS ratio [2] | ECS ratio [3] | ECS ratio [4] | ECS ratio (ECV-304 [5]) | Inhibition (ECV-304 [6]) [%]
COc1ccc(N/N=C2\CC[C@@]3(C)C(CC[C@]4(C)C3CCC3C5[C@H](C(C)C)CC[C@]5(C(=O)O)CC[C@]34C)C2(C)C)cc1 (stereo not given in full) | < 4 | – | – | – | – | –
C=C(C)[C@@H]1CC[C@]2(C(=O)O)CC[C@]3(C)C(CCC4[C@@]5(C)CC[C@H](OC(=O)c6ccc(CCCCCCC)cc6)C(C)(C)C5CC[C@]43C)C12 (stereo not given in full) | 1.7 (≈ 2.58 µM) | >5.8 | >5.89 | 4.1 | >2.3 | –
C=C(C)[C@@H]1CC[C@]2(C(=O)O)CC[C@]3(C)C(CCC4[C@@]5(C)CC[C@H](OC(=O)c6cccc(C(F)(F)F)c6)C(C)(C)C5CC[C@]43C)C12 (stereo not given in full) | 0.9 (≈ 1.43 µM) | >11.1 | >11.1 | 3 | >4.4 | –
CC(C)[C@@H]1CC[C@]2(C(=O)O)CC[C@]3(C)C(CCC4[C@@]5(C)CCC(N)C(C)(C)C5CC[C@]43C)C12 (stereo not given in full) | < 4 | – | – | – | – | –
C=CC(=O)OC(=O)[C@]12CC[C@@H](C(C)C)C1C1CCC3[C@@]4(C)CC[C@H](O)C(C)(C)C4CC[C@@]3(C)[C@]1(C)CC2 (stereo not given in full) | 2 (≈ 3.9 µM) | >2 | 5 | 2 | 0.75 | –
COc1ccc(NNC2CC[C@@]3(C)C(CC[C@]4(C)C3CCC3C5[C@H](C(C)C)CC[C@]5(C(=O)O)CC[C@]34C)C2(C)C)cc1 (stereo not given in full) | 0.4 (≈ 0.691 µM) | 21.1 | 0.87 | – | – | –
CC(C)[C@@H]1CC[C@]2(C(=O)O)CC[C@]3(C)C(CCC4[C@@]5(C)CC[C@H](O)C(C)(C)C5CC[C@]43C)C12 (stereo not given in full) [DIHYDROBETULINIC ACID] | < 4 | – | – | – | – | –
CC(C)[C@@H]1CC[C@]2(C(=O)O)CC[C@]3(C)C(CCC4[C@@]5(C)CCC(/N=C/c6ccc(F)c(F)c6)C(C)(C)C5CC[C@]43C)C12 (stereo not given in full) | 0.35 (≈ 0.602 µM) | 6.2 | 11.4 | 7.1 | 3.7 | 32
CC(C)[C@@H]1CC[C@]2(C(=O)O)CC[C@]3(C)C(CCC4[C@@]5(C)CC/C(=N\Nc6ccccc6)C(C)(C)C5CC[C@]43C)C12 (stereo not given in full) | < 4 | – | – | – | – | –
CC(C)[C@@H]1CC[C@]2(C(=O)O)CC[C@]3(C)C(CCC4[C@@]5(C)CC[C@H](OC(=O)c6ccccc6C(F)(F)F)C(C)(C)C5CC[C@]43C)C12 (stereo not given in full) | 2.6 (≈ 4.12 µM) | >1.5 | 3.84 | 1.5 | >1.53 | –
CC(C)[C@@H]1CC[C@]2(C(=O)O)CC[C@]3(C)C(CCC4[C@@]5(C)CC/C(=N\O)C(C)(C)C5CC[C@]43C)C12 (stereo not given in full) | < 4 | – | – | – | – | –
CC(C)[C@@H]1CC[C@]2(C(=O)O)CC[C@]3(C)C(CCC4[C@@]5(C)CCC(=O)C(C)(C)C5CC[C@]43C)C12 (stereo not given in full) | < 4 | – | – | – | – | –
C=C(C)[C@@H]1CC[C@]2(C(=O)O)CC[C@]3(C)C(CCC4[C@@]5(C)CC[C@H](OC(=O)Cc6cc(OC)ccc6OC)C(C)(C)C5CC[C@]43C)C12 (stereo not given in full) | 1.8 (≈ 2.84 µM) | 0.55 | >5.6 | 2.5 | – | –
C=C(C)[C@@H]1CC[C@]2(C(=O)O)CC[C@]3(C)C(CCC4[C@@]5(C)CC/C(=N\Nc6ccccc6)C(C)(C)C5CC[C@]43C)C12 (stereo not given in full) | 2.4 (≈ 4.41 µM) | 2.7 | 4.2 | 1.9 | 2.08 | –
C=C(C)[C@@H]1CC[C@]2(C(=O)O)CC[C@]3(C)[C@H](CC[C@@H]4[C@@]5(C)CCC(=O)C(C)(C)[C@@H]5CC[C@]43C)[C@@H]12 [BETUNOLIC ACID] | < 4 | – | – | – | – | –
CC(C)[C@@H]1CC[C@]2(C(=O)O)CC[C@]3(C)C(CCC4[C@@]5(C)CC[C@H](OC(=O)c6ccc(F)cc6F)C(C)(C)C5CC[C@]43C)C12 (stereo not given in full) | 0.7 (≈ 1.17 µM) | 3.5 | 2.4 | 1.5 | 2.3 | 20
C=C(C)[C@@H]1CC[C@]2(C(=O)O)CC[C@]3(C)C(CCC4[C@@]5(C)CC[C@H](OC(=O)c6ccc(CCCCC)cc6)C(C)(C)C5CC[C@]43C)C12 (stereo not given in full) | 1.9 (≈ 3.01 µM) | 1.05 | 1.84 | 3.1 | >2.1 | –
C=CC(=O)OC(=O)[C@]12CC[C@@H](C(=C)C)C1C1CCC3[C@@]4(C)CC[C@H](O)C(C)(C)C4CC[C@@]3(C)[C@]1(C)CC2 (stereo not given in full) | 4 (≈ 7.83 µM) | >2.5 | 2.5 | 0.43 | >1 | –
CC(C)[C@@H]1CC[C@]2(C(=O)O)CC[C@]3(C)C(CCC4[C@@]5(C)CC[C@H](OC(=O)c6cc(F)cc(F)c6)C(C)(C)C5CC[C@]43C)C12 (stereo not given in full) | 0.7 (≈ 1.17 µM) | 4.5 | >14.3 | 1.7 | – | –
CC(C)[C@@H]1CC[C@]2(C(=O)O)CC[C@]3(C)C(CCC4[C@@]5(C)CCC(NNc6ccccc6)C(C)(C)C5CC[C@]43C)C12 (stereo not given in full) | 0.5 (≈ 0.911 µM) | 19.8 | 3.5 | 1.6 | 7 | –
C=C(C)[C@@H]1CC[C@]2(C(=O)O)CC[C@]3(C)[C@H](CC[C@@H]4[C@@]5(C)CC[C@H](O)C(C)(C)[C@@H]5CC[C@]43C)[C@@H]12 [BETULINIC ACID] | 1.2 (≈ 2.63 µM) | 2.2 | – | 1 | 3.2 | –
CC(C)[C@@H]1CC[C@]2(C(=O)O)CC[C@]3(C)C(CCC4[C@@]5(C)CCC(/N=C/c6ccc(F)cc6F)C(C)(C)C5CC[C@]43C)C12 (stereo not given in full) | 2.4 (≈ 4.12 µM) | 1.04 | 2.04 | 1.4 | 0.54 | 48
